Laboratory results: PubChem BioAssay AID504513 (The Scripps Research Institute Molecular Screening Center, 2011)
Calls of active or inactive are those of the source.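 The calls were made as follows: active = PAFAH2 inhibition at least 50% at 0.2 µM with under 50% on each related off-target enzyme; inactive = the rest, including PAFAH2 hits that also hit off-targets.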

Assays:
Experiment in all cases: PAFAH2 inhibition and serine hydrolase selectivity, late-stage follow-up, cell lysate, fluorescence, gel-based ABPP, BW5147 T-cell proteome, powder samples (AID 504513);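 also: 0% = DMSO-only band intensity and 100% = blank gel background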
[1] = system: ABHD11; details: BW5147 mouse T-cell proteome, FP-Rh gel ABPP, stronger effect = higher value
Procedure, shortened: (§1)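 System – mouse BW5147 T-cell soluble lysate · Input – 1 mg/mL soluble protein · Reagent – FP-Rh probe at 2 µM · Compound dosing – 0.02, 0.2 or 1 µM compound · Times – 30 min compound, 30 min probe at 25 °C · Signal – in-gel fluorescence of probe-labelled bands, integrated optical density · Read-out – percent band labelling lost versus DMSO control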

[2] = system: APEH; details: BW5147 mouse T-cell proteome, FP-Rh gel ABPP, stronger effect = higher value
Procedure, shortened: as §1

[3] = system: ESD; details: BW5147 mouse T-cell proteome, FP-Rh gel ABPP, stronger effect = higher value
Procedure, shortened: as §1

[4] = system: LYPLA1; details: BW5147 mouse T-cell proteome, FP-Rh gel ABPP, stronger effect = higher value
Procedure, shortened: as §1

[5] = target: Platelet-activating factor acetylhydrolase 2, cytoplasmic (Mus musculus) (UniProt Q8VDG7); details: FP-Rh gel ABPP, stronger effect = higher value
Procedure, shortened: as §1

Platelet-activating factor acetylhydrolase 2, cytoplasmic (Mus musculus), sequence (Q8VDG7 whole entry, looked up): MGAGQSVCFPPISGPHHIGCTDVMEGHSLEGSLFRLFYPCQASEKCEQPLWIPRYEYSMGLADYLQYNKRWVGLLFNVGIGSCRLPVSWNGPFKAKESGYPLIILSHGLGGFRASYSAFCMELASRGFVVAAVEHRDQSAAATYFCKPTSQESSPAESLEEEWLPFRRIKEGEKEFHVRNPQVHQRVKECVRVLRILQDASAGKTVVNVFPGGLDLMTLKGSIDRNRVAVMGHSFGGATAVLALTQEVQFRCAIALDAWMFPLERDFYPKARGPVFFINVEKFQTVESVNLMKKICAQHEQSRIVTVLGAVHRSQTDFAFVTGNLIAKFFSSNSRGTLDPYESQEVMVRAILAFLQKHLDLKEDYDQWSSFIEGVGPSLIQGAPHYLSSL

SMILES: C=CCN(CC=C)C(=O)n1ccnn1
- inhibition ([1]; at 1 µM): 100% (inactive)
- inhibition ([1]; inhibition, at 0.02 µM): 0%
- inhibition ([1]; inhibition, at 0.2 µM): 0%
- inhibition ([2]; at 1 µM): 0% (inactive)
- inhibition ([2]; inhibition, at 0.02 µM): 0%
- inhibition ([2]; inhibition, at 0.2 µM): 0%
- inhibition ([3]; at 1 µM): 0% (inactive)
- inhibition ([3]; inhibition, at 0.02 µM): 0%
- inhibition ([3]; inhibition, at 0.2 µM): 0%
- inhibition ([4]; at 1 µM): 0% (inactive)
- inhibition ([4]; inhibition, at 0.02 µM): 0%
- inhibition ([4]; inhibition, at 0.2 µM): 0%
- inhibition ([5]; PAFAH2, at 1 µM): 0% (inactive)
- inhibition ([5]; PAFAH2, inhibition, at 0.02 µM): 0%
- inhibition ([5]; PAFAH2, inhibition, at 0.2 µM): 0%
